Assay results published in ChEMBL document CHEMBL4706681, “New 2-Pyrazoline and Hydrazone Derivatives as Potent and Selective Monoamine Oxidase A Inhibitors” (J Med Chem, 2021).
Activity calls are given as the source filed them. The calls are words filed in the database; no cut-off is given here.

Tests used:
[1] = target: T1, Amine oxidase [flavin-containing] A (Homo sapiens, UniProt P21397); assay: Reversible inhibition of human MAO-A assessed as residual enzyme activity at 4 fold IC50 incubated for 15 mins and measured 24 hrs post dialysis by dialysis method relative to control; conditions: 24.25 h, time 1455 min
T1 sequence (P21397 whole entry): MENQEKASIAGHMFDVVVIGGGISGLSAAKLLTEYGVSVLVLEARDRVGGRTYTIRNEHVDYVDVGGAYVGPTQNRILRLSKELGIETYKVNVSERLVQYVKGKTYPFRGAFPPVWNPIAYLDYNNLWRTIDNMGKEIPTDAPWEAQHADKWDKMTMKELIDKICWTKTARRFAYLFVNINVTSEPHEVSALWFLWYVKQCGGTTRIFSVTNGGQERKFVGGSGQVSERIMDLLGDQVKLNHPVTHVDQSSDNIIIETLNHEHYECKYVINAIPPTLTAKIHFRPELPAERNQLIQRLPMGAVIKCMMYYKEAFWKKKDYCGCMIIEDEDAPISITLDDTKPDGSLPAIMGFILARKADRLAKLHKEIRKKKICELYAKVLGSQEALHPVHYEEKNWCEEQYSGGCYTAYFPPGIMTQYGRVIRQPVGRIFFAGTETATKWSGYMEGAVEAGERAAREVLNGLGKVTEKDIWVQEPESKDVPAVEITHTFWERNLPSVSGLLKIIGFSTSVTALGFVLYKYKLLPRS
In short: (§1)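 Dialysed (MWCO 12 000) at 4 °C for 24 h against 100 mM potassium phosphate pH 7.4, 5% sucrose, buffer changed twice. Dialysed and undialysed mixtures assayed together; residual activity from triplicates.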

[2] = target: T1, Amine oxidase [flavin-containing] A; assay: Inhibition of recombinant human MAO-A expressed in baculovirus infected BTI insect cells using p-tyramine as substrate incubated for 30 mins by Amplex red reagent based fluorescence analysis
Mus musculus [3] = assay: Antidepressant-like activity in CD1 mouse assessed as reduction in immobility time at 30 mg/kg, po administered via gavage for 7 days and measured 1 h post last dose by Porsolt-forced swim test; format: functional, organism-based; conditions: time 7.0 day
In short: (§2)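 Male albino CD-1 mice (20–25 g), 12 h light/dark, food and water ad libitum. Dosed by oral gavage once daily for 7 days in 200 μL 0.5% CMC; vehicle-only controls. […] Forced swim test run 1 h after the last dose. Immobility scored every 60 s over 6 min; n = 8–12.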

[4] = target: T2, Amine oxidase [flavin-containing] B (Homo sapiens, UniProt P27338); assay: Inhibition of recombinant human MAO-B expressed in baculovirus infected BTI insect cells using p-tyramine as substrate incubated for 30 mins by Amplex red reagent based fluorescence analysis; format: cell-based
T2 sequence (P27338 whole entry): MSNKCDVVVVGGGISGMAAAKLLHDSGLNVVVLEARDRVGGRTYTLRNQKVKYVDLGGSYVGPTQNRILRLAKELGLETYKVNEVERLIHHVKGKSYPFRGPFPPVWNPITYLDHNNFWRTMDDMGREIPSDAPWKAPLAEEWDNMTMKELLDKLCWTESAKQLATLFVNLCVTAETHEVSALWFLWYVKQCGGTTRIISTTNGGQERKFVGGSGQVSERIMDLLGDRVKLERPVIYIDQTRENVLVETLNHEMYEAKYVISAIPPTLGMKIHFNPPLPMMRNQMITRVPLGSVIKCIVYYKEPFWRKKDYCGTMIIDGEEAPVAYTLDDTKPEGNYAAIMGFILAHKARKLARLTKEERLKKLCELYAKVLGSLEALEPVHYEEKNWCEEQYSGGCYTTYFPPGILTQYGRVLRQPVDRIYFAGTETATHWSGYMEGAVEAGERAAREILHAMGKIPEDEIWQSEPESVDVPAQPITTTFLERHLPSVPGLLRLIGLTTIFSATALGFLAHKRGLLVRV

[5] = target: T2, Amine oxidase [flavin-containing] B; assay: Reversible inhibition of human MAO-B assessed as residual enzyme activity at 4 fold IC50 incubated for 15 mins and measured before dialysis relative to control; in short: as §1
[6] = target: T2, Amine oxidase [flavin-containing] B; assay: Reversible inhibition of human MAO-B assessed as residual enzyme activity at 4 fold IC50 incubated for 15 mins and measured 24 hrs post dialysis relative to control; conditions: 24.25 h, time 1455 min; in short: as §1
Mus musculus [7] = assay: Antidepressant-like activity in CD1 mouse assessed as reduction in immobility time at 30 mg/kg, po administered via gavage as single dose measured after 1 hr by Porsolt-forced swim test; format: functional, organism-based
[8] = Cytotoxicity against human HepG2 cells assessed as cell viability at 7.5 uM incubated for 2 hrs by MTT assay relative to control; format: cell-based; conditions: read-out: Activity
In short: (§3)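 HepG2 human hepatoma cells; viability read by MTT assay, with 0.1% DMSO as vehicle control. Viability given as % of control, mean ± SEM (n = 3); p < 0.05 taken as significant.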

[9] = Effect on locomotor activity in CD1 mouse assessed as total distance traveled at 30 mg/kg, po administered via gavage for 7 days by open field test; format: ADME, organism-based; conditions: in vivo, 168 h, time 7 day
In short: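 Each mouse placed in the centre of a 50 × 50 × 30 cm black box and video-tracked; total distance travelled over 5 min; n = 8–10.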

Mus musculus [10] = assay: Antidepressant-like activity in CD1 mouse assessed as maximum efficacy at 20 mg/kg, po administered as subchronic dose gavage for 7 days and measured 1 h post last dose by Porsolt-forced swim test; format: functional, organism-based; conditions: time 7.0 day; in short: as §2
[11] = target: T1, Amine oxidase [flavin-containing] A; assay: Reversible inhibition of human MAO-A assessed as residual enzyme activity at 4 fold IC50 incubated for 15 mins and measured before dialysis by dialysis method relative to control; in short: as §1
[12] = Cytotoxicity against human HepG2 cells assessed as cell viability at 15 uM incubated for 2 hrs by MTT assay relative to control; format: cell-based; conditions: read-out: Activity; in short: as §3
[13] = Cytotoxicity against human HepG2 cells assessed as cell viability at 30 uM incubated for 2 hrs by MTT assay relative to control; format: cell-based; conditions: read-out: Activity; in short: as §3
[14] = Ex vivo inhibition of MAOA in CD1 mouse brain homogenates assessed as MAOA level at 30 mg/kg, po administered as subchronic dose via gavage for 7 days and measured 1 hr post last dose by monoamine oxidase assay (reference value: 0.40 +/- 0.005 nmol/min/mg); format: functional; conditions: time 7 day
[15] = Ex vivo inhibition of MAOA in CD1 mouse brain homogenates assessed as 5-HT levels at 30 mg/kg, po administered as subchronic dose via gavage for 7 days and measured 1 hr post last dose by ELISA kit method (reference value: 0.78 +/- 0.01 ug/g); format: functional; conditions: time 7 day
[16] = Ex vivo inhibition of MAOA in CD1 mouse brain homogenates assessed as assessed as inhibition of 5-HT deamination by measuring 5-HIAA metabolite levels at 30 mg/kg, po administered as single acute dose via gavage and measured after 1 hr by HPLC analysis (reference value: 0.28 +/- 0.011 ug/g); format: functional
[17] = Ex vivo inhibition of MAOA in CD1 mouse brain homogenates assessed as assessed as inhibition of dopamine deamination by measuring DOPAC metabolite levels at 30 mg/kg, po administered as single acute dose via gavage and measured after 1 hr by HPLC analysis (reference value: 1.22 +/- 0.2 ug/g); format: functional
[18] = Ex vivo inhibition of MAOA in CD1 mouse brain homogenates assessed as dopamine levels at 30 mg/kg, po administered as single acute dose via gavage and measured after 1 hr by ELISA kit method (reference value: 7.08 +/- 0.58 ug/g); format: functional
[19] = Ex vivo inhibition of MAOA in CD1 mouse brain homogenates assessed as inhibition of 5-HT deamination by measuring 5-HIAA metabolite levels by using at 30 mg/kg, po administered as subchronic dose via gavage for 7 days and measured 1 hr post last dose by HPLC analysis (reference value: 0.18 +/- 0.01 ug/g); format: functional; conditions: time 7 day
[20] = Ex vivo inhibition of MAOA in CD1 mouse brain homogenates assessed as MAOA level at 30 mg/kg, po administered as single acute dose via gavage and measured after 1 hr by monoamine oxidase assay (reference value: 0.40 +/- 0.012 nmol/min/mg); format: functional
[21] = Permeability of compound in PBS/EtOH buffer (70:30) at 25 ug/ml incubated for 16 hrs by UV plate reader based PAMPA-BBB
[22] = Ex vivo inhibition of MAOA in CD1 mouse brain homogenates assessed as 5-HT levels at 30 mg/kg, po administered as single acute dose via gavage and measured after 1 hr by ELISA kit method (reference value: 0.80 +/- 0.006 ug/g); format: functional
[23] = Selectivity index, ratio of Ki for inhibition of recombinant human MAO-A to Ki for inhibition of recombinant human MAO-B using p-tyramine as substrate
[24] = target: T1, Amine oxidase [flavin-containing] A; assay: Irreversible inhibition of human MAO-A assessed as residual enzyme activity at 4 fold IC50 incubated for 15 mins and measured 24 hrs post dialysis relative to control; conditions: 24.25 h, time 1455 min
In short: (§4)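 Recombinant hMAO-A (1 U/mL) was preincubated with inhibitor for 15 min at 37 °C in 0.05 M potassium phosphate, pH 7.4, with 5% sucrose and 1% DMSO. It was then dialyzed at 4 °C against 100 mM potassium phosphate, pH 7.4, 5% sucrose (12 000 MWCO), with buffer replaced twice over 24 h. Dialyzed and undialyzed mixtures were assayed together for MAO-A activity, in triplicate; residual activity is given as mean ± SEM.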

[25] = target: T1, Amine oxidase [flavin-containing] A; assay: Irreversible inhibition of human MAO-A assessed as residual enzyme activity at 4 fold IC50 incubated for 15 mins and measured before dialysis relative to control; in short: as §4

Structure (SMILES) | Activity [1] [%] | Ki [2] [µM] | Activity (Mus musculus [3]) | Ki [4] [µM] | Activity [5] [%] | Activity [6] [%] | Activity (Mus musculus [7]) | viability at 2 h, 7.5 µM [8] [%] | Activity [9] | Activity [11] [%] | viability at 2 h, 15 µM [12] [%] | viability at 2 h, 30 µM [13] [%] | Activity [14] [nmol/min/mg] | Activity [15] [µg/g] | Activity [16] [µg/g] | Activity [17] [µg/g] | Activity [18] [µg/g] | Activity [19] [µg/g] | Activity [20] [nmol/min/mg] | Papp at 16 h, 25 ug/ml [21] [×10⁻⁶ cm/s] | other results
COc1ccc(C(/C=C/c2cccc(OC)c2OC)=N/NC(=O)Cn2c(=O)oc3ccc(Cl)cc32)cc1 | 93.57 | 0.01 | Active | 1850 | 82.37 | 95.21 | Active | 118 | Non-Toxic | 20.16 | 99.1 | 88.5 | – | – | – | – | – | – | – | – | Activity (Mus musculus [10]): inactive
COc1ccc(C2CC(c3ccccc3)=NN2C(=O)Cn2c(=O)oc3ccccc32)cc1OC (centres undefined) | 94 | 0.009 | Active | 20 | 78.9 | 94.8 | inactive | 90.4 | Non-Toxic | 23.11 | 88.2 | 85.3 | 0.27 | 1.04 | 0.32 | 1.23 | 7.08 | 0.24 | 0.28 | 9.44 | Activity [22]: 0.91 µg/g; Ratio Ki [23]: 4.55 10^-5No_unit
COc1cccc(C2CC(c3ccccc3)=NN2C(=O)Cn2c(=O)oc3ccccc32)c1 (centres undefined) | 91.74 | 0.008 | Active | 8.25 | 85 | 92.25 | inactive | 96.2 | Non-Toxic | 24.55 | 88.3 | 77.3 | 0.29 | 1.01 | 0.32 | 1.23 | 7.08 | 0.24 | 0.31 | 8.9 | Activity [22]: 0.88 µg/g; Ratio Ki [23]: 0.00097
COc1ccc(C2=NN(C(=O)Cn3c(=O)oc4ccccc43)C(c3ccccc3Cl)C2)cc1 (centres undefined) | 90.16 | 0.001 | Active | 1.25 | 78.2 | 91.5 | Active | 91.2 | Non-Toxic | 18.11 | 90 | 85 | 0.24 | 1.19 | 0.35 | 1.24 | 7.1 | 0.31 | 0.25 | 11 | Activity [22]: 0.98 µg/g; Ratio Ki [23]: 8 10^-4No_unit
C#CCN(C)[C@H](C)Cc1ccccc1 [SELEGILINE] | – | – | – | – | – | – | – | 90 | – | – | 87.2 | 84 | – | – | – | – | – | – | – | – | Activity [24]: 90.01%; Activity [25]: 89.96%
